Test results: ChEMBL document CHEMBL1133154, “Inhibition of inducible nitric oxide synthase by acetamidine derivatives of hetero-substituted lysine and homolysine” (Bioorg Med Chem Lett, 2000)

Assays:
[1] = target: Nitric oxide synthase, inducible (Homo sapiens, UniProt P35228); experiment: Inhibition of human inducible nitric oxide synthase
Nitric oxide synthase 3 [2] = target: T1, Nitric oxide synthase 3 (Homo sapiens, UniProt P29474); experiment: Inhibition of human endothelial Nitric Oxide Synthase
T1 sequence (P29474 whole entry): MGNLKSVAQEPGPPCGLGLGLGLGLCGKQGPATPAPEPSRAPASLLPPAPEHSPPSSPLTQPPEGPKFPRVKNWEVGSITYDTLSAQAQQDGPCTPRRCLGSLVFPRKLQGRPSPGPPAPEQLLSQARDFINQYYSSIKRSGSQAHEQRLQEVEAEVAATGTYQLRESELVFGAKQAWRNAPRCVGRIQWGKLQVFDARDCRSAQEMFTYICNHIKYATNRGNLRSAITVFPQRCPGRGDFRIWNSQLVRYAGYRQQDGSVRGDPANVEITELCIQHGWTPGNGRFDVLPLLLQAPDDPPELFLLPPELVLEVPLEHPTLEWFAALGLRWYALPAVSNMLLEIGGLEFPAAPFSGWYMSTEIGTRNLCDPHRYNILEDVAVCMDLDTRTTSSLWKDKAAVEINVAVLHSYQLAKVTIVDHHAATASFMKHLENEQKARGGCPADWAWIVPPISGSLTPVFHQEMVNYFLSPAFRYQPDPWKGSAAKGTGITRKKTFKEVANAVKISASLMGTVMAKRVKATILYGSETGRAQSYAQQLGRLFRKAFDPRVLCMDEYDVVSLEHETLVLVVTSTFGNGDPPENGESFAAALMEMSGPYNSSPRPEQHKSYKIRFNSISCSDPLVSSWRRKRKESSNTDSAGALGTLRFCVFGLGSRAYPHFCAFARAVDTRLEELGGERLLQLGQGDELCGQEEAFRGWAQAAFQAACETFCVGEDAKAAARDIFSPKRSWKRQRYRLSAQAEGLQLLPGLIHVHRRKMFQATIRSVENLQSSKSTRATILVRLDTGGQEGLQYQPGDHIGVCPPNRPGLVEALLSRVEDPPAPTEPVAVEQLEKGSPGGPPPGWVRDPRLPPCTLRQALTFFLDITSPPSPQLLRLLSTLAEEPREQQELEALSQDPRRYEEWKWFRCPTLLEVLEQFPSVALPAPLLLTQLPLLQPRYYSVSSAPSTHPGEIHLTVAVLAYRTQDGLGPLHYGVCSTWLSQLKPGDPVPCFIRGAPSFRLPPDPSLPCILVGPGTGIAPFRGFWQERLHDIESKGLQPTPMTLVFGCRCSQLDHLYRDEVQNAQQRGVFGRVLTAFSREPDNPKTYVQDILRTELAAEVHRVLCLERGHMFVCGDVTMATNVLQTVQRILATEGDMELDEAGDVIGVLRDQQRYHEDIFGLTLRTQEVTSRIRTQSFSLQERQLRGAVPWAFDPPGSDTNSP

Nitric oxide synthase 1 [3] = target: T2, Nitric oxide synthase 1 (Homo sapiens, UniProt P29475); experiment: Inhibition of human neuronal Nitric Oxide Synthase
T2 sequence (P29475 whole entry): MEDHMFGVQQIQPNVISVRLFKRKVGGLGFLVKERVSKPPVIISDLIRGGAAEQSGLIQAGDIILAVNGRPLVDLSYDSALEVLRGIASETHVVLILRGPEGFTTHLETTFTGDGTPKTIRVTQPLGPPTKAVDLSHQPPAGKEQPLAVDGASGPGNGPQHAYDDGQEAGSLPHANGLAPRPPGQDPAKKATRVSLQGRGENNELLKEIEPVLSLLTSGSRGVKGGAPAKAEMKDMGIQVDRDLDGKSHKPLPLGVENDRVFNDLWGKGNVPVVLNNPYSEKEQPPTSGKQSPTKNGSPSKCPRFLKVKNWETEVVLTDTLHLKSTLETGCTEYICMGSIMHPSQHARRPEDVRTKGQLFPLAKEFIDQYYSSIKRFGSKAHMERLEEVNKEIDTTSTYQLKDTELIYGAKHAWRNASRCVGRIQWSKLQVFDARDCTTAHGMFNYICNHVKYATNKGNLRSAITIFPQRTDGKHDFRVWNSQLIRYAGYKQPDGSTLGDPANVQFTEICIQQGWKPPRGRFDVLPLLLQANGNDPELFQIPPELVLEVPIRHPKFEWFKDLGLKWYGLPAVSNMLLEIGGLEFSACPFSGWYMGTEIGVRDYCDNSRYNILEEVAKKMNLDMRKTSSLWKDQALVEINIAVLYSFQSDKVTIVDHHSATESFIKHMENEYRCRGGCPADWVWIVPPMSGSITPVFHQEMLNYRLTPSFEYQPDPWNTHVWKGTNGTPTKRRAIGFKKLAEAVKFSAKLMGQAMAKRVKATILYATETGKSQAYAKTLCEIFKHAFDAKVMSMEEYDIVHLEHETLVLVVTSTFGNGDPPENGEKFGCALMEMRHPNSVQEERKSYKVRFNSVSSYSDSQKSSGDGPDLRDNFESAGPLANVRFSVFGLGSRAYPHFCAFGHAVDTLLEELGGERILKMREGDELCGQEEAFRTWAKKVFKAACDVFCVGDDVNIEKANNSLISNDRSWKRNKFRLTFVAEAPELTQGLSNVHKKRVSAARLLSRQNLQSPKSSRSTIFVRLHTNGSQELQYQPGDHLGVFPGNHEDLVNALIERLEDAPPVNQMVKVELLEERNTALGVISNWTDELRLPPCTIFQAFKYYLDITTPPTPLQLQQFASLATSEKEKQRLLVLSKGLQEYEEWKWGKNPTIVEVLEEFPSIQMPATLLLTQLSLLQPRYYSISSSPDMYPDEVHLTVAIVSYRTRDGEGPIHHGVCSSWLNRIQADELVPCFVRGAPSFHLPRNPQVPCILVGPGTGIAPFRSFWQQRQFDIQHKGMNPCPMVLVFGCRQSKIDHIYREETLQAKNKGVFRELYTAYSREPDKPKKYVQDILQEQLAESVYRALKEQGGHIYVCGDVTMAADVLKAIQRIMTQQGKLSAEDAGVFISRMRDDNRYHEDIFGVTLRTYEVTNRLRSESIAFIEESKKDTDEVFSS

[4] = target: Nitric oxide sythases; iNOS & nNOS (Homo sapiens) (UniProt P29475+P35228); experiment: Ratio of binding to Neuronal nitric oxide synthase and Inducible nitric oxide synthase; format: protein assay
Nitric oxide sythases; iNOS & nNOS (Homo sapiens), sequence (P29475 whole entry, looked up): as the sequence (P29475 whole entry) above
Nitric oxide sythases; iNOS & nNOS (Homo sapiens), sequence (P35228 whole entry, looked up): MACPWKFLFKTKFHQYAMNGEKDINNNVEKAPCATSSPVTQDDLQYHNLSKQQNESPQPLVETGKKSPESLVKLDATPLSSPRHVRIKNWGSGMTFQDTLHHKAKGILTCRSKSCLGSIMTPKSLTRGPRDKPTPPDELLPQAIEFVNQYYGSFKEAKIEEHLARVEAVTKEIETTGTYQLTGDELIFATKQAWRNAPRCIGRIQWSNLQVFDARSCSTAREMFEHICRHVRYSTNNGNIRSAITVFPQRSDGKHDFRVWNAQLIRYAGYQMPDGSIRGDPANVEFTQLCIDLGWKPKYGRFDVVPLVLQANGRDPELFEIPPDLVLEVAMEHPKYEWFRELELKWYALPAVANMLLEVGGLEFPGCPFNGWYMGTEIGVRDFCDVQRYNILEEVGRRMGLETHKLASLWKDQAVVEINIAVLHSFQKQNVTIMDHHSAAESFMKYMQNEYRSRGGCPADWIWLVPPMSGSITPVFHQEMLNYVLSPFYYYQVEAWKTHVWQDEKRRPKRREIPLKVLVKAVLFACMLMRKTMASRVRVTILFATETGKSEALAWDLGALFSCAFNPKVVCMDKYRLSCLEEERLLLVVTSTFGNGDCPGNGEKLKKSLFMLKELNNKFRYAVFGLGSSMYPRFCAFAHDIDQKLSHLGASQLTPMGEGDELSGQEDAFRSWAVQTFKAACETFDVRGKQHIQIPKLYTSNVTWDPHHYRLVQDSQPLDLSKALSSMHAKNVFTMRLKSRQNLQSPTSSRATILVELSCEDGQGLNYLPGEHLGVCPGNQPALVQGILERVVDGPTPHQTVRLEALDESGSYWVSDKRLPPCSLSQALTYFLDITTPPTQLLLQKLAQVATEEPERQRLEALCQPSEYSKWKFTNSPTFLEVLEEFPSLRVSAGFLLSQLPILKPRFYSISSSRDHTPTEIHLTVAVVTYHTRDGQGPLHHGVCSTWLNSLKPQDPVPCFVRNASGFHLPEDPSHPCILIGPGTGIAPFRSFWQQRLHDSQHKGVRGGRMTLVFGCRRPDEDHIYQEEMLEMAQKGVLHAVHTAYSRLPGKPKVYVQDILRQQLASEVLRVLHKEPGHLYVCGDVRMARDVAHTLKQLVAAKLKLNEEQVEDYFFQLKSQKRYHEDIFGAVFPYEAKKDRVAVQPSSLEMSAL

[5] = target: Nitric oxide synthase (inducible and endothelial) (Homo sapiens) (UniProt P35228+P29474); experiment: Ratio of Endothelial Nitric Oxide Synthase to Inducible nitric oxide synthase; format: protein assay
Nitric oxide synthase 1 [6] = target: T2, Nitric oxide synthase 1; experiment: Concentration required for inhibition of neuronal Nitric Oxide Synthase in human
In short: (§1)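 Recombinant human NOS enzymes (endothelial or neuronal isoform) were tested in an oxyhaemoglobin assay. Readings were taken 15–30 min after inhibitor addition so that time-dependent inhibition could develop, and IC50 values were derived from those readings.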

Nitric oxide synthase 3 [7] = target: T1, Nitric oxide synthase 3; experiment: Concentration required for inhibition of endothelial Nitric Oxide Synthase in human; in short: as §1

Nitric oxide synthase, inducible, sequence (P35228 whole entry): as the sequence (P35228 whole entry, looked up) above

Structure (SMILES) | IC50 [1] | IC50 (Nitric oxide synthase 3 [2]) | IC50 (Nitric oxide synthase 1 [3]) | Ratio [4] | Ratio [5] | IC50 (Nitric oxide synthase 1 [6]) | IC50 (Nitric oxide synthase 3 [7])
CC(=N)NCCCOC[C@H](N)C(=O)O | > 100 µM | > 100 µM | > 100 µM | – | – | – | –
CC(=N)NCCCC[C@@H](N)C(=O)O | 1.6 µM | 78 µM | 37 µM | 23 | 49 | – | –
CC(=N)NCCCCCC(N)C(=O)O (stereo not given) | 20 µM | > 100 µM | > 100 µM | > 5 | > 5 | – | –
CC(=N)NCC[S+]([O-])CCC(N)C(=O)O (stereo not given) | > 100 µM | > 100 µM | > 100 µM | – | – | – | –
CC(=N)NCCS(=O)(=O)C[C@@H](N)C(=O)O | 8 µM | > 1000 µM | 630 µM | 78 | > 125 | – | –
CC(=N)NCCS(=O)(=O)CCC(N)C(=O)O (stereo not given) | > 100 µM | > 100 µM | – | – | – | > 100 µM | –
CC(=N)NCCCS(=O)(=O)C[C@H](N)C(=O)O | > 100 µM | > 100 µM | > 100 µM | – | – | – | –
CC(=N)NCC[S+]([O-])C[C@@H](N)C(=O)O (stereo not given in full) | 8 µM | 155 µM | 68 µM | 9 | 19 | – | –
CC(=N)NCCSC[C@H](N)C(=O)O | 5.4 µM | > 100 µM | 53 µM | 10 | > 18 | – | –
CC(=N)NCCSCC[C@@H](N)C(=O)O | 5.9 µM | > 100 µM | > 100 µM | > 17 | > 17 | – | –
CC(=N)NCCOC[C@H](N)C(=O)O | 1.2 µM | 13 µM | 11.6 µM | 10 | 11 | – | –
CC(=N)NCCSC[C@@H](N)C(=O)O | 0.7 µM | – | 13.2 µM | 19 | 57 | – | 40 µM
CC(=N)NCCOCCC(N)C(=O)O (stereo not given) | 1.4 µM | 72 µM | 6 µM | 5 | 51 | – | –
CC(=N)NCCSCC[C@H](N)C(=O)O [GW-274150] | 1.4 µM | 466 µM | 145 µM | 104 | 333 | – | –
CC(=N)NCCCSC[C@H](N)C(=O)O | 62 µM | > 100 µM | > 100 µM | – | – | – | –
